The source made the active and inactive calls.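 Rule for the calls: active = fitted curve reaches a 35% growth drop -35 below twice the top tested dose; inactive = activity in the wrong direction, or the rest.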

The first assay relates to P. aeruginosa PAK ΔmexAB-oprM growth with EDDHA, OD600, 28 h. Briefly: efflux-deficient P. aeruginosa PAK growth delay, dose response, whole organism, PAK mexAB-OprM mutant, OD600, EDDHA, dry powder, set 4 (AID 624074).
Conditions: not given
The essentials:
(§1)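 Assay system: Pseudomonas aeruginosa PAK with efflux-deficient ΔmexAB-oprM deletion, whole cells. Medium: succinate M9 medium at pH 7.0. Compound: 15 nM–100 µM final compound. Schedule: compound exposure of 28 h at 30 °C.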
Turning to `N#CC(c1cccc(Cl)n1)c1ccc(Cl)cc1F` (stereo unspecified), the AC35 was 47.5 µM. On the same count and under the same terms, the same measure for `N#CC(c1ccc(Cl)cc1)c1cccc(C(F)(F)F)n1` (stereo unspecified): 29 µM; for `N#CC(c1ccc(Cl)cc1)c1ncccc1Cl` (stereo unspecified): 56.2 µM; for `N#CC(c1ccc(Cl)cc1)c1ccc(Cl)cn1` (stereo unspecified): 72 µM. Still for that read-out and setting: the same measure for `N#CC(c1ccc(Cl)cc1)c1cccc(Cl)n1` (stereo unspecified): 60.3 µM. Still for that read-out and setting: to `N#CC(c1ccc(F)cc1)c1cccc(C(F)(F)F)n1` (stereo unspecified) belongs 25.6 µM; to `N#CC(c1cccc(C(F)(F)F)n1)c1ccc(Cl)cc1F` (stereo unspecified), 37.8 µM.

Test system in a further assay: not listed separately
The description is as above. As to conditions: P. aeruginosa PAK ΔmexAB-oprM growth with EDDHA, OD600, 28 h; at 100 µM (top of the series). An outline of the steps: as §1
Turning to `COCCNC(C#N)c1ccc(Cl)cc1` (stereo unspecified), the activity change, negative = growth inhibition was -1.19% (inactive). `COCCC(C#N)c1ccc(F)cc1` (stereo unspecified): the activity change, negative = growth inhibition was -11.9% (inactive). Still for that read-out and setting: to `CCCCC(C#N)c1ccc(F)cn1` (stereo unspecified) belongs -15.7% (inactive); to `CCCCC(c1ccc(Cl)cc1)c1nn[nH]n1` (stereo unspecified), -10.1% (inactive).

Source of the values: PubChem BioAssay AID624074 (Broad Institute, 2012).
